pIC50, pKi: −log10 of the molar value. The source made the active and inactive calls. The rule behind the calls is not given here.
Assays:
[1] = Inhibition of rel+ Escherichia coli B Phe-tRNA synthetase using L-[3H]-phenylalanine as substrate by scintillation counting analysis
[2] = Inhibition of Phe-tRNA synthetase in rel+ Escherichia coli B assessed as growth inhibition
Summary of the method: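 E. coli B/r in exponential growth (A600 ≈ 0.3) in basal salts medium (0.2% glucose, phosphate, MgSO4, (NH4)2SO4) was diluted into medium with a range of inhibitor levels. It was incubated at 37 °C for about three generations, until controls reached A600 0.4–0.45. Growth was read at 600 nm as % of control turbidity, and IC50 was taken from % inhibition versus concentration plots.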

Escherichia coli B [3] = test: Ratio of IC50 for inhibition of Phe-tRNA synthetase in rel+ Escherichia coli B assessed as growth inhibition to Ki for inhibition of rel+ Escherichia coli B Phe-tRNA synthetase using L-[3H]-phenylalanine as substrate
Escherichia coli B [4] = test: Inhibition of Phe-tRNA synthetase in rel+ Escherichia coli B assessed as growth inhibition at IC50 in presence of 2.5 mM L-Phe
Summary of the method: (§1)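 Reversal assay in E. coli B/r. Exponential culture (A600 ≈ 0.3) in basal salts glucose minimal medium was diluted into medium holding the specified amino acid plus inhibitor, at 37 °C. Controls had no inhibitor. Growth was read turbidimetrically at 600 nm after about three generations, as % inhibition relative to control.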

[5] = biological target: Isoleucine--tRNA ligase (Escherichia coli K-12) (UniProt P00956); test: Inhibition of Ile-tRNA synthetase in rel+ Escherichia coli B assessed as tRNA-Ile level at 9.2 uM at 37 degC after 30 mins in absence of casamino acid supplement in tris-glucose minimal media (reference value: 40%)
Chain of Isoleucine--tRNA ligase (Escherichia coli K-12) (P00956 whole entry): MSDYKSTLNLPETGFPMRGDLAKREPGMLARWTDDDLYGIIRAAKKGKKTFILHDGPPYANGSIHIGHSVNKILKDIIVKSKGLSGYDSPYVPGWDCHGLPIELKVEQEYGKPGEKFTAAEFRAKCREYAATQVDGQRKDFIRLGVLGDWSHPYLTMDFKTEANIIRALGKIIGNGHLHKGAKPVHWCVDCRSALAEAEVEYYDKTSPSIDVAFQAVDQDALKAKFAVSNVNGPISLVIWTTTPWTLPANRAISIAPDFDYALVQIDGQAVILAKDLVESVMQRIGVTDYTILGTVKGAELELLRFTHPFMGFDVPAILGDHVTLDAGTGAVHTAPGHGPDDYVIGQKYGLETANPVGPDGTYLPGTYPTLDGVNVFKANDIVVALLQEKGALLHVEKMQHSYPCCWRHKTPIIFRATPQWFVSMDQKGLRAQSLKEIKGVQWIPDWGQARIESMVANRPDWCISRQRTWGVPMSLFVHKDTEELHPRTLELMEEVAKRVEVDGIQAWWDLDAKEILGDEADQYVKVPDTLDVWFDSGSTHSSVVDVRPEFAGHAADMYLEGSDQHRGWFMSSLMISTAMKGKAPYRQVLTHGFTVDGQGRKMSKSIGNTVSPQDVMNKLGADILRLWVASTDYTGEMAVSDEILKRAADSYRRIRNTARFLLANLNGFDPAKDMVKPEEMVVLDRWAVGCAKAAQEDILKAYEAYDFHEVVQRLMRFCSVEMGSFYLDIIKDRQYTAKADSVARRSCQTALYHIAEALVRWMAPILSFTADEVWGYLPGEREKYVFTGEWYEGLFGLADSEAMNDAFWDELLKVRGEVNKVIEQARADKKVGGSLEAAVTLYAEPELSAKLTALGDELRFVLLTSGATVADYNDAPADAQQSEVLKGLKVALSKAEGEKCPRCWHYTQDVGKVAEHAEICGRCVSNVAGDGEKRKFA

Escherichia coli B [6] = test: Inhibition of Phe-tRNA synthetase in rel+ Escherichia coli B assessed as tRNA-Phe level at 230 uM at 37 degC after 30 mins in presence of casamino acid supplement in tris-glucose minimal media (reference value: 90%)
Escherichia coli B [7] = test: Inhibition of Val-tRNA synthetase in rel+ Escherichia coli B assessed as tRNA-val level at 230 uM at 37 degC after 30 mins in presence of casamino acid supplement in tris-glucose minimal media (reference value: 100%)
[8] = biological target: Isoleucine--tRNA ligase (Escherichia coli K-12) (UniProt P00956); test: Inhibition of Ile-tRNA synthetase in rel+ Escherichia coli B assessed as tRNA-Ile level at 230 uM at 37 degC after 30 mins in presence of casamino acid supplement in tris-glucose minimal media (reference value: 50%)
Escherichia coli [9] = test: Inhibition of Phe-tRNA synthetase in Escherichia coli NP29 assessed as formation of [32P]ppGpp at 230 uM at 30 degC measured every 1 min by scintillation counting analysis
Summary of the method: (§2)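 Exponential cultures in Tris-glucose minimal medium were labeled with carrier-free [32P]phosphate at least 30 min before inhibitor. Four to five 25 µL aliquots were taken at about 1-min intervals into ice-cold 2 M formic acid and held 30 min at 0 °C. Extracts were run on PEI-cellulose TLC in 1.5 M KH2PO4 pH 3.4. ppGpp spots were located by autoradiography and counted. Initial rate was taken as the linear increase over time.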

Escherichia coli B [10] = test: Inhibition of Phe-tRNA synthetase in rel+ Escherichia coli B assessed as formation of [32P]ppGpp at 4.6 uM at 37 degC measured every 1 min by scintillation counting analysis in absence of casamino acid supplement in tris-glucose minimal media; summary of the method: as §2
Escherichia coli B [11] = test: Inhibition of Phe-tRNA synthetase in rel+ Escherichia coli B assessed as formation of [32P]ppGpp at 9.2 uM at 37 degC measured every 1 min by scintillation counting analysis in absence of casamino acid supplement in tris-glucose minimal media; summary of the method: as §2
Escherichia coli B [12] = test: Inhibition of Phe-tRNA synthetase in rel+ Escherichia coli B assessed as formation of [32P]ppGpp at 23 uM at 37 degC measured every 1 min by scintillation counting analysis in absence of casamino acid supplement in tris-glucose minimal media; summary of the method: as §2
Escherichia coli B [13] = test: Inhibition of Phe-tRNA synthetase in rel+ Escherichia coli B assessed as formation of [32P]ppGpp at 230 uM at 37 degC measured every 1 min by scintillation counting analysis in absence of casamino acid supplement in tris-glucose minimal media; summary of the method: as §2
Escherichia coli B [14] = test: Inhibition of Phe-tRNA synthetase in rel+ Escherichia coli B assessed as formation of [32P]ppGpp at 230 uM at 37 degC measured every 1 min by scintillation counting analysis in presence of casamino acid supplement in tris-glucose minimal media; summary of the method: as §2
Escherichia coli B [15] = test: Inhibition of Phe-tRNA synthetase in rel+ Escherichia coli B assessed as formation of [32P]ppGpp at 92 uM measured every 1 min by scintillation counting analysis; summary of the method: as §2
Escherichia coli B [16] = test: Inhibition of Phe-tRNA synthetase in rel+ Escherichia coli B assessed as growth inhibition at 92 uM
Summary of the method: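 E. coli B/r in log phase at 37 °C, with inhibitor added at a set time. Cell density was followed turbidimetrically at 600 nm alongside ppGpp and RNA synthesis measurements.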

Escherichia coli B [17] = test: Inhibition of Phe-tRNA synthetase in rel+ Escherichia coli B assessed as [3H]-RNA synthesis at 92 uM after 5 mins by scintillation counting analysis in presence of [5-3H]-Uracil
Summary of the method: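 E. coli B/r in exponential growth was labeled with [5-3H]uracil (75 Ci/mol). At intervals, 25 µL culture was put into 1 mL ice-cold trichloroacetic acid for 5 min at 0 °C. Samples were filtered on glass-fibre filters, washed with cold TCA then 95% ethanol, and counted by scintillation.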

[18] = Inhibition of Phe-tRNA synthetase in rel+ Escherichia coli B assessed as reduction of tRNA-Phe level after 30 mins
Escherichia coli B [19] = test: Inhibition of Phe-tRNA synthetase in rel+ Escherichia coli B assessed as half maximal rate of [32P]ppGpp formation at 70 uM measured every 1 min by scintillation counting analysis; summary of the method: as §2
Escherichia coli B [20] = test: Inhibition of Phe-tRNA synthetase in rel+ Escherichia coli B assessed as growth inhibition at IC50 in presence of Ser; summary of the method: as §1
Escherichia coli B [21] = test: Inhibition of Phe-tRNA synthetase in rel+ Escherichia coli B assessed as growth inhibition at IC50 in presence of Tyr; summary of the method: as §1
Escherichia coli B [22] = test: Inhibition of Phe-tRNA synthetase in rel+ Escherichia coli B assessed as growth inhibition at IC50 in presence of Ile; summary of the method: as §1
Escherichia coli B [23] = test: Inhibition of Phe-tRNA synthetase in rel+ Escherichia coli B assessed as growth inhibition at IC50 in presence of Pro; summary of the method: as §1
Escherichia coli B [24] = test: Inhibition of Phe-tRNA synthetase in rel+ Escherichia coli B assessed as growth inhibition at IC50 in presence of Val; summary of the method: as §1
Escherichia coli [25] = test: Inhibition of Phe-tRNA synthetase in Escherichia coli NP29 assessed as tRNA-Phe level at 230 uM at 30 degC after 30 mins (reference value: 70%)
Summary of the method: (§3)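 Temperature-sensitive Val-tRNA synthetase strain NP29, grown at 30 °C in Tris-glucose minimal medium with 0.2% casamino acids. Inhibitor was added during log growth and the control was kept at 30 °C. After 30 min, cells were quenched with ice and NaN3 and disrupted. Aminoacyl-tRNA was measured by periodate oxidation (1 mM) or Tris-HCl pH 8.0 stripping, with purified synthetases.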

Escherichia coli [26] = test: Inhibition of Val-tRNA synthetase in Escherichia coli NP29 assessed as tRNA-val level at 230 uM at 30 degC after 30 mins (reference value: 30%); summary of the method: as §3
[27] = biological target: Isoleucine--tRNA ligase (Escherichia coli K-12) (UniProt P00956); test: Inhibition of Ile-tRNA synthetase in Escherichia coli NP29 assessed as tRNA-Ile level at 230 uM at 30 degC after 30 mins (reference value: 40%); summary of the method: as §3
Escherichia coli B [28] = test: Inhibition of rel+ Phe-tRNA synthetase in Escherichia coli B assessed as tRNA-Phe level at 4.6 uM at 37 degC after 30 mins in absence of casamino acid supplement in tris-glucose minimal media (reference value: 60%)
[29] = biological target: Isoleucine--tRNA ligase (Escherichia coli K-12) (UniProt P00956); test: Inhibition of Ile-tRNA synthetase in rel+ Escherichia coli B assessed as tRNA-Ile level at 4.6 uM at 37 degC after 30 mins in absence of casamino acid supplement in tris-glucose minimal media (reference value: 40%)
Escherichia coli B [30] = test: Inhibition of Phe-tRNA synthetase in rel+ Escherichia coli B assessed as tRNA-Phe level at 23 uM at 37 degC after 30 mins in absence of casamino acid supplement in tris-glucose minimal media (reference value: 60%)
[31] = biological target: Isoleucine--tRNA ligase (Escherichia coli K-12) (UniProt P00956); test: Inhibition of Ile-tRNA synthetase in rel+ Escherichia coli B assessed as tRNA-Ile level at 23 uM at 37 degC after 30 mins in absence of casamino acid supplement in tris-glucose minimal media (reference value: 40%)
Escherichia coli B [32] = test: Inhibition of Phe-tRNA synthetase in rel+ Escherichia coli B assessed as tRNA-Phe level at 230 uM at 37 degC after 30 mins in absence of casamino acid supplement in tris-glucose minimal media (reference value: 60%)
Escherichia coli B [33] = test: Inhibition of Val-tRNA synthetase in rel+ Escherichia coli B assessed as tRNA-val level at 230 uM at 37 degC after 30 mins in absence of casamino acid supplement in tris-glucose minimal media
[34] = biological target: Isoleucine--tRNA ligase (Escherichia coli K-12) (UniProt P00956); test: Inhibition of Ile-tRNA synthetase in rel+ Escherichia coli B assessed as tRNA-Ile level at 230 uM at 37 degC after 30 mins in absence of casamino acid supplement in tris-glucose minimal media (reference value: 40%)
Escherichia coli B [35] = test: Inhibition of Phe-tRNA synthetase in rel+ Escherichia coli B assessed as tRNA-Phe level at 9.2 uM at 37 degC after 30 mins in absence of casamino acid supplement in tris-glucose minimal media (reference value: 60%)

## c1ccc(CCNCc2ccccc2)cc1
[1]
  pKi: 6.17
[2]
  pIC50: 4.11
Escherichia coli B [3]
  Ratio: 115
Escherichia coli B [4]
  inhibition: inactive

## OC[C@@H](Cc1ccccc1)NCc1ccccc1
[1]
  pKi: 6.11
[2]
  pIC50: 4.09
Escherichia coli B [3]
  Ratio: 106
Escherichia coli B [4]
  inhibition: inactive

## C[C@@H](Cc1ccccc1)NCc1ccccc1
[1]
  pKi: 5.25
[2]
  pIC50: 3.23
Escherichia coli B [3]
  Ratio: 105
Escherichia coli B [4]
  inhibition: inactive

## C[C@H](Cc1ccccc1)NCc1ccccc1 [N-BENZYLAMPHETAMINE]
[5]
  inhibition: 40%
Escherichia coli B [6]
  inhibition: 15%
Escherichia coli B [7]
  inhibition: 100%
[8]
  inhibition: 55%
Escherichia coli [9]
  inhibition: Active
Escherichia coli B [10]
  inhibition: Active
Escherichia coli B [11]
  inhibition: Active
Escherichia coli B [12]
  inhibition: Active
Escherichia coli B [13]
  inhibition: Active
Escherichia coli B [14]
  inhibition: Active
Escherichia coli B [15]
  inhibition: Active
Escherichia coli B [16]
  inhibition: Active
Escherichia coli B [17]
  inhibition: Active
[18]
  pIC50: 4.89
Escherichia coli B [19]
  inhibition: Active
Escherichia coli B [20]
  inhibition: Active
Escherichia coli B [21]
  inhibition: Active
Escherichia coli B [22]
  inhibition: Active
Escherichia coli B [23]
  inhibition: Active
[1]
  pKi: 6.85
[2]
  pIC50: 4.82
Escherichia coli B [3]
  Ratio: 107
Escherichia coli B [4]
  inhibition: inactive
Escherichia coli B [24]
  inhibition: Active
Escherichia coli [25]
  inhibition: 5%
Escherichia coli [26]
  inhibition: 95%
[27]
  inhibition: 45%
Escherichia coli B [28]
  inhibition: 45%
[29]
  inhibition: 40%
Escherichia coli B [30]
  inhibition: 20%
[31]
  inhibition: 45%
Escherichia coli B [32]
  inhibition: 10%
Escherichia coli B [33]
  inhibition: 100%
[34]
  inhibition: 45%
Escherichia coli B [35]
  inhibition: 35%

## NCCc1ccccc1 [PHENETHYLAMINE]
[1]
  pKi: 4.03
[2]
  pIC50: 1.96
Escherichia coli B [3]
  Ratio: 117
